Data reported in ChEMBL document CHEMBL4041550, “Structure-Activity Relationship Study of QL47: A Broad-Spectrum Antiviral Agent” (ACS Med Chem Lett, 2017).
pIC50: −log10 of the molar value.

Columns and labels:
[1] = system: dengue virus type 2; assay: Antiviral activity against Dengue virus serotype 2 replicon harboring GVD mutant infected in HuH7 cells assessed as reduction in viral RNA translation at 2 uM measured at 6 hrs post infection by luciferase reporter gene assay relative to control; assay type: functional; parameters: scale not given: the % may be the effect or the level left
Summary of the method: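 Huh7 cells transfected with in vitro-transcribed nonreplicative DENV2(GVD) reporter replicon RNA, then treated immediately with compound at 2 or 10 μM. Intracellular firefly luciferase activity read 6 h post-transfection as a measure of RNA translation and expressed relative to DMSO-treated samples. Mean ± SD of experimental duplicates, n = 3 repeats.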

[2] = system: dengue virus type 2; assay: Antiviral activity against Dengue virus serotype 2 strain New Guinea C infected in HuH7 cells assessed as reduction in log-fold change by measuring focus forming unit at 10 uM measured at 24 hrs post infection by focus forming assay relative to control; assay type: functional, Thailand/NGS-C/1944
Summary of the method: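 DENV2-infected Huh7 cells treated with compound at 2 or 10 μM. Infectious virus secreted into culture supernatants at 24 h post-infection/treatment was titred by focus-forming assay. Result expressed as log-fold change relative to DMSO treatment.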

[3] = Half life in mouse hepatic microsomes at 1 uM in presence of NADPH by LC-MS/MS method; assay type: ADME, Microsome; settings: liver microsomes
Summary of the method: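 Compound incubated with mouse liver microsomes; half-life (T1/2, min) of the compound reported as a measure of metabolic stability.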

[4] = target: Epithelial discoidin domain-containing receptor 1 (Homo sapiens, UniProt Q08345); assay: Inhibition of GST-tagged human DDR1 catalytic domain (440 to 876 residues) expressed in baculovirus expression system by LanthaScreen assay
Summary of the method: (§1)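 IC50 against DDR1 and DDR2 determined with LanthaScreen binding assays.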

[5] = target: T1, Discoidin domain-containing receptor 2 (Homo sapiens, UniProt Q16832); assay: Inhibition of GST-tagged human DDR2 cytoplasmic domain (427 to 855 residues) expressed in baculovirus expression system by LanthaScreen assay; summary of the method: as §1
T1 sequence (Q16832 whole entry): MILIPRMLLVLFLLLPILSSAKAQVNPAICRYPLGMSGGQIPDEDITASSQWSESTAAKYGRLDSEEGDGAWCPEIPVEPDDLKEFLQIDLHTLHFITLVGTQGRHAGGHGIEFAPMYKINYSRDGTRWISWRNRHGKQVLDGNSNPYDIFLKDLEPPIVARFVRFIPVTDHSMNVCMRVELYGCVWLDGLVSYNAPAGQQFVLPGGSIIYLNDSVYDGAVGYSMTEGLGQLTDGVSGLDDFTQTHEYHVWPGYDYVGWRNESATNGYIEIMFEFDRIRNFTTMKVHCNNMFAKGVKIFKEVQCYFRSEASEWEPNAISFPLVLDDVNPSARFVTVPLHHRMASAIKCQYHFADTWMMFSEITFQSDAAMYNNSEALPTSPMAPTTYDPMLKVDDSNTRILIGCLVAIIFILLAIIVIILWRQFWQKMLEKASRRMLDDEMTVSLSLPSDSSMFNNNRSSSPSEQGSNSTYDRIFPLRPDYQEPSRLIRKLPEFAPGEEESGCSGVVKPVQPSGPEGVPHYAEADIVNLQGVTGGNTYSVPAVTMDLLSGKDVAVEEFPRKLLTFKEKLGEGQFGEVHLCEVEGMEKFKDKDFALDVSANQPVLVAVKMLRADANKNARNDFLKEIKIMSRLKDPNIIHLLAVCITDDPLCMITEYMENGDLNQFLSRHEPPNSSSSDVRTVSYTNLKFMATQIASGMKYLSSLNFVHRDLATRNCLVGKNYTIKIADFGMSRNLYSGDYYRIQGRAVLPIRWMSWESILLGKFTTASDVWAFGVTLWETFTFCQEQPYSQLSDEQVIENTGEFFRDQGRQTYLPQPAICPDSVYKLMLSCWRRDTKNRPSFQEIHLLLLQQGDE

[6] = target: Tyrosine-protein kinase BTK (Homo sapiens, UniProt Q06187); assay: Inhibition of recombinant full length His-tagged human BTK cytoplasmic domain expressed in baculovirus expression system by Z'-Lyte assay
Summary of the method: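 IC50 against PIM1, PIM2, BTK and BMX determined with Z′-Lyte kinase activity assays.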

[7] = Selectivity index, ratio of CC50 for cytotoxicity against human HuH7 to IC90 for antiviral activity against Dengue virus serotype 2 strain New Guinea C infected in HuH7 cells
Summary of the method: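 Huh7 cells infected with DENV2, then treated across a concentration range. At 24 h, cell viability was measured, and secreted infectious virus was titrated by focus-forming assay. CC50 (50% cytotoxicity) and IC90 (1-log10 reduction in infectious progeny) were fitted by non-linear regression. Experimental duplicates, n ≥ 2 repeats.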

[8] = Half life in Swiss albino mouse at 2 mg/kg, iv by LC/MS/MS method; assay type: ADME, organism-based; settings: in vivo
Summary of the method: (§2)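 Mouse pharmacokinetics after intravenous, oral or intraperitoneal dosing; plasma parameters derived were T1/2, Tmax, Cmax, AUClast, AUCinf, clearance, Vss and oral bioavailability F.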

[9] = AUClast in Swiss albino mouse at 2 mg/kg, iv by LC/MS/MS method; assay type: ADME, organism-based; parameters: dose 2 mg/kg, route intravenous, time 0 - last; settings: in vivo
[10] = AUClast in Swiss albino mouse at 10 mg/kg, ip by LC/MS/MS method; assay type: ADME, organism-based; parameters: dose 10 mg/kg, route intraperitoneal, time 0 - last; settings: in vivo
[11] = AUClast in Swiss albino mouse at 50 mg/kg, ip by LC/MS/MS method; assay type: ADME, organism-based; parameters: dose 50 mg/kg, route intraperitoneal, time 0 - last; settings: in vivo
[12] = AUC (infinity) in Swiss albino mouse at 10 mg/kg, po by LC/MS/MS method; assay type: ADME, organism-based; parameters: dose 10 mg/kg, route oral, time infinity; settings: in vivo
[13] = AUC (infinity) in Swiss albino mouse at 10 mg/kg, ip by LC/MS/MS method; assay type: ADME, organism-based; parameters: dose 10 mg/kg, route intraperitoneal, time infinity; settings: in vivo
[14] = AUC (infinity) in Swiss albino mouse at 50 mg/kg, ip by LC/MS/MS method; assay type: ADME, organism-based; parameters: dose 50 mg/kg, time infinity, route intraperitoneal; settings: in vivo
[15] = Volume of distribution at steady state in Swiss albino mouse at 2 mg/kg, iv by LC/MS/MS method; assay type: ADME, organism-based; settings: in vivo, read-out: Vdss; summary of the method: as §2

Tyrosine-protein kinase BTK, sequence (Q06187 whole entry, the tested form may be a part): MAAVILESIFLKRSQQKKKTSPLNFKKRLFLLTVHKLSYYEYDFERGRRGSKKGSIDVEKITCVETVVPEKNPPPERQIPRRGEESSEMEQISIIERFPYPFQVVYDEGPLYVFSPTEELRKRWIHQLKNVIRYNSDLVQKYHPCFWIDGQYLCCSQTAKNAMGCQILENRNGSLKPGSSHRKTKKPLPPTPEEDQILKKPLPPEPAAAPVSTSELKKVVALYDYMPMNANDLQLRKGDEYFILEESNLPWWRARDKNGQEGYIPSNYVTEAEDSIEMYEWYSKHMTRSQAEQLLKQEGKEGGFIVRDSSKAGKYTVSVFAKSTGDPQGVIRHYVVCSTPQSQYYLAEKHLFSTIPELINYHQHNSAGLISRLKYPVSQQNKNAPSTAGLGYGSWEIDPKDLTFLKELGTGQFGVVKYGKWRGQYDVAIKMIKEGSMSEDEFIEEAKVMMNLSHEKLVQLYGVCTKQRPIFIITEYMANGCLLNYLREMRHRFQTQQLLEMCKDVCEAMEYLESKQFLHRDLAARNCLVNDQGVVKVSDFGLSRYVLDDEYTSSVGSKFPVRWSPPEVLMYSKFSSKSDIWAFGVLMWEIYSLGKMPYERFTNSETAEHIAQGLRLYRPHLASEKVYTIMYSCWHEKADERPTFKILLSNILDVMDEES
Epithelial discoidin domain-containing receptor 1, sequence (Q08345 whole entry, the tested form may be a part): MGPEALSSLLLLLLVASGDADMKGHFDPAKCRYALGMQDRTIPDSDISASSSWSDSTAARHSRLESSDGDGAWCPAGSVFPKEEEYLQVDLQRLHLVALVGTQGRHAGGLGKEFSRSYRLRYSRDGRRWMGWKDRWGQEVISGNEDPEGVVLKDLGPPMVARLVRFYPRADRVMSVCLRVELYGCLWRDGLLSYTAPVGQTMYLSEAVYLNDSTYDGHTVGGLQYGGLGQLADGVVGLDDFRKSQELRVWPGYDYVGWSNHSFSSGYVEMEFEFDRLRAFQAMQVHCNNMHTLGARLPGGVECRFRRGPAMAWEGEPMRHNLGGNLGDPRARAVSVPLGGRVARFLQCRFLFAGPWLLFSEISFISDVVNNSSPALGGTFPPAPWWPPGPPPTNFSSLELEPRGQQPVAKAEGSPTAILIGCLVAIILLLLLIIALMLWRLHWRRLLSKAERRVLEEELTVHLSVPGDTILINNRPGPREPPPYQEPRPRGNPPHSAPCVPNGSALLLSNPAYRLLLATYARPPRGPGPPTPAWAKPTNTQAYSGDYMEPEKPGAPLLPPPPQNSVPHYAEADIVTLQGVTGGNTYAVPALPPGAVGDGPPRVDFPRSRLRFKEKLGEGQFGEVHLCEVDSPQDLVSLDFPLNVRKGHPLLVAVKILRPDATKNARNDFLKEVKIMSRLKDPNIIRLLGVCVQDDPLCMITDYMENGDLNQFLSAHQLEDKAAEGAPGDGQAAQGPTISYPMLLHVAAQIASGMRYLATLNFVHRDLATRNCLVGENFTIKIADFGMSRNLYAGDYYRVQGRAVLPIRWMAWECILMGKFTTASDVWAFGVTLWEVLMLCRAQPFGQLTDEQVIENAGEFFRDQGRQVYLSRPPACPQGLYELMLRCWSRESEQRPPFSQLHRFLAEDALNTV

Cc1ccc(-n2c(=O)ccc3ccc4ccc(-c5cnn(C)c5)cc4c32)cc1NC(=O)/C=C/CN(C)C
Activity [1]: 65% | Activity [2]: 4 log10FFU/ml | half-life at 1 µM [3]: 15.6 min | pIC50 [4]: 5.30 | pIC50 [5]: < 5.00 | pIC50 [6]: 6.04 | Selectivity Index [7]: 35 | half-life [8]: 64.2 min | AUC(0-t) [9]: 161 ng·h/mL | AUC(0-t) [10]: 1110 ng·h/mL | AUC(0-t) [11]: 8220 ng·h/mL | AUC(0-inf) [12]: 118 ng·h/mL | AUC(0-inf) [13]: 1210 ng·h/mL | AUC(0-inf) [14]: 8550 ng·h/mL | Vd [15]: 9.58 L/kg
